The values below come from PubChem BioAssay.

The source made the active and inactive calls.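 Rule for the calls, unless noted: active = viability at or below 10% of carrier control in both of two separate runs; inconclusive = viability at or below 10% in only one of the two runs; inactive = the rest.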

The nature of test [1]: Her2 expression decrease, cell viability multiplex – SKBR3 breast tumor cells, AlphaScreen, ATP viability, primary screen (AID 461;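 active = Her2 level under about 52% in both replicate screens, with viability over 70% of control, limit read from the data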;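 for Her2 level: lower value means less Her2 protein in the cells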;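 for viability: percent of carrier control wells set as 100% viability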). The note with it: SKBR3 Her2 protein level, 18-24 h, measured here: SKBR3 viability, ATP luminescence, at 10 µM.
Test [2] concerns the target Receptor tyrosine-protein kinase erbB-2 (Homo sapiens) (UniProt P04626). The description is as above. The conditions noted are these: 18-24 h, at 10 µM, stronger effect = lower value.
A short description of test [3]: reduced viability of SK-BR-3 breast cancer cells – cell-based, 24 h, human, pilot screen (AID 572).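 Note: compound exposure lasted between 18 and 24 h rather than exactly 24 h; 100% = carrier-treated control wells.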 The note with it: SK-BR-3 viability, CellTiter-Glo luminescence, at 10 µM, stronger effect = lower value.
A short description of test [4]: HUVEC growth inhibition – cell-based, human, primary screen (AID 575;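 active = viability at or below 30% in both replicate assays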;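 note: 100% = median of untreated cell wells with 0.1% DMSO on each plate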). The conditions noted are these: HUVEC proliferation, CellTiter-Glo luminescence, 72 h; at 10 µM; stronger effect = lower value. Summed up: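 Timing: 72 h treatment at 37 °C; material: HUVEC primary cells; technique: CellTiter-Glo luminescence measuring cellular ATP; controls: vehicle and MePR control wells; measure: percent of median DMSO-control luminescence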
On the technique in general: In ATP-based viability assays light output follows the ATP content of the culture.

The nature of test [5]: MRP1 drug-resistance reversers in H69AR cells – cell-based, doxorubicin co-treatment, pilot screen (AID 601;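 active = viability loss from added drug above about 55%, and viability with drug at most 40%, in both replicates, limit read from the data, passing the limit was not always enough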). The conditions noted are these: CellTiter-Glo, 72 h, at 10 µM; for differential viability (reversal): stronger effect = higher value.
Test [6] can be described thus: yeast transport mutant growth inhibition pilot in 384-well plates, post-Golgi transport modulator project (AID 636; in the data active = inhibition above about 31%). The note with it: absorbance 615 nm, about 18 h, stronger effect = higher value.
Test [7] is described as follows: growth suppression of yeast trafficking mutant, preliminary HTS, modulators of trafficking downstream of Golgi apparatus project, 1536-format plate, OD 615 nm (AID 637; in the data active = inhibition above about 30%). The note with it: yeast transport mutant growth, absorbance 615 nm, 18 h; stronger effect = higher value.
A short description of test [8]: H69AR cell proliferation blockers – human, duplicate replicates, primary screen (AID 580;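 active = viability at or under a set limit in both replicates, limit being median viability minus 3 SD, cut at about 48% in these data, passing the limit was not always enough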;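 note: 100% = mean luminescence of untreated wells and 0% = no signal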). The note with it: H69AR lung tumor cells viability, ATP luminescence, 72 h; at 10 µM; stronger effect = lower value.
Where [9] appears, read: H69AR cells + 2 uM doxorubicin, measured here: viability with 2 uM doxorubicin, stronger effect = lower value.
Where [10] appears, read: H69AR cells, compound alone cytotoxicity.

Sequence of Receptor tyrosine-protein kinase erbB-2 (Homo sapiens) (P04626 whole entry, looked up): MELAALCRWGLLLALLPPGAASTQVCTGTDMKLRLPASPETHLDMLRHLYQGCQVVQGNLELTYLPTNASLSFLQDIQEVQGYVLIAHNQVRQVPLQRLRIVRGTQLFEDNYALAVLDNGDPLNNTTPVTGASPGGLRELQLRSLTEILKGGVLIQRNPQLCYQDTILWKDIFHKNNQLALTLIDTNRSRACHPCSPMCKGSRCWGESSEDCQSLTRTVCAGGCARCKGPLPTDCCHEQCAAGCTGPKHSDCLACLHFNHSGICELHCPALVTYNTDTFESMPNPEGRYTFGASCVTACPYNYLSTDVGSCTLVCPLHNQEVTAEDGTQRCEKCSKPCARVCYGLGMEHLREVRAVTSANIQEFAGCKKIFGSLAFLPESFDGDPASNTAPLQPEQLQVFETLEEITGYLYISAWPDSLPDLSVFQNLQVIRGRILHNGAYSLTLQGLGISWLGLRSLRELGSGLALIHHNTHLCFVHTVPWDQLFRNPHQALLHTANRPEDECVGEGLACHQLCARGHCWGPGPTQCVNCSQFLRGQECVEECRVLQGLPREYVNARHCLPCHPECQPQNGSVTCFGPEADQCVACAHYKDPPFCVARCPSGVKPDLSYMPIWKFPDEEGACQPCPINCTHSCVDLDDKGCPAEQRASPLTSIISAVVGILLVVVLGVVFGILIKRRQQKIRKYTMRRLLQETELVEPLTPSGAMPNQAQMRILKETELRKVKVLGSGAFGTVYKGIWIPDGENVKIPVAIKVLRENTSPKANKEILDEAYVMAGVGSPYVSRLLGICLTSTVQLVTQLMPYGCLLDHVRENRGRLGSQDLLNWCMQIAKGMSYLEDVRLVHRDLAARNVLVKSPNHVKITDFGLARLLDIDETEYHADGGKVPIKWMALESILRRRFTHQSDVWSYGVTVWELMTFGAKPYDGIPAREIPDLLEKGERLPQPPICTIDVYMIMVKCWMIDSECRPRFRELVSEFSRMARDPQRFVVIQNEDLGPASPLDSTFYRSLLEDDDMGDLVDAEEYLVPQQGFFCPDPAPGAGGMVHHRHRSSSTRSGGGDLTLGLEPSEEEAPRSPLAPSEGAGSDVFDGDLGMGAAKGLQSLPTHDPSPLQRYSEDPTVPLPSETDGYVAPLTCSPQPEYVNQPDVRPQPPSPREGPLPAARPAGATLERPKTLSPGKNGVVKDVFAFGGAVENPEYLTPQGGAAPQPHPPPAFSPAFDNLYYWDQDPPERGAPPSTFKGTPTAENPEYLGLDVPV

One may read the viability as a read-out of living cells in per cent, often relative to untreated cells. For orientation: inhibition means the drop in the measured response relative to a control, in per cent. Take `N#C/C(C(=O)NCc1ccco1)=C1/SC(Cc2ccc(F)cc2)C(=O)N1c1ccccc1` (stereo not given): the viability in test [1] was 112%; in test [3], 112% (inactive); in test [4], 88.3% (inactive); in test [5] (setting [9]), 58.3%; in test [5] (setting [10]) it was 48%. Also, the Her2 level in test [2] was 84% (inactive). Further, the differential viability (reversal) in test [5] (H69AR cells + 2 uM doxorubicin) was -10.3% (inactive). For the same compound, the inhibition in test [6] was -3.68% (inactive); in test [7] it was -1.64% (inactive).

Regarding `CCSc1nnc(NC(=O)c2ccccn2)s1`, the viability is 92% in test [1]; 92% (inactive) in test [3]; 18.4% (active) in test [4]; 34.8% in test [5] (setting [9]); 20.8% in test [5] (setting [10]). Moreover, the Her2 level in test [2] was 80.5% (inactive). Further, the differential viability (reversal) in test [5] (H69AR cells + 2 uM doxorubicin) is -14% (inactive). The inhibition in test [6] was 4.03% (inactive); in test [7], 9.21% (inactive).

With `CCOC(=O)c1cc(-c2ccc3c(c2)OCO3)nc2onc(C)c12`, the viability was 110% in test [1]; 110% (inactive) in test [3]; 67.2% (inactive) in test [8]; 70.9% in test [5] (setting [9]); 67.2% in test [5] (setting [10]). Besides, the Her2 level in test [2] is 89.5% (inactive). For the same compound, in test [5] (H69AR cells + 2 uM doxorubicin), the differential viability (reversal) was -3.71% (inactive). The figures for the inhibition in test [6] and in test [7] were -4.93% (inactive) and 2.9% (inactive), respectively.

As for `NC(=O)c1cc(-c2ccccc2)nc(N2CCOCC2)n1`, the viability in test [1] was 102%; in test [3], 102% (inactive); in test [8] it was 84.4% (inactive); in test [5] (setting [9]), 72.3%; in test [5] (setting [10]) it was 84.4%. For the same compound, in test [2], the Her2 level was 69.5% (inactive). The differential viability (reversal) in test [5] (H69AR cells + 2 uM doxorubicin) is 12.1% (inactive). Moreover, the values for the inhibition in test [6] and in test [7] were -2.97% (inactive) and -6.35% (inactive), respectively.

Regarding `CCOC(=O)c1cnc(-n2nc(C)cc2C)nc1Nc1ccc(N(C)C)cc1`, the viability is 102% in test [1]; 102% (inactive) in test [3]; 37.9% (active) in test [8]; 26.3% in test [5] (setting [9]); 37.9% in test [5] (setting [10]). For the same compound, the Her2 level in test [2] was 75.5% (inactive). For the same compound, in test [5] (H69AR cells + 2 uM doxorubicin), the differential viability (reversal) was 11.6% (inactive). For the same compound, the inhibition in test [6] is -6.05% (inactive); in test [7], -1.13% (inactive).

For `c1ccc2c(-c3nc(C4CCCCC4)no3)cc(-c3ccncc3)nc2c1`, the viability is 72.5% in test [1]; 72.5% (inactive) in test [3]; 66.6% (inactive) in test [4]; 49.4% in test [5] (setting [9]); 43.6% in test [5] (setting [10]). Besides, in test [2], the Her2 level was 69% (inactive). Moreover, in test [5] (H69AR cells + 2 uM doxorubicin), the differential viability (reversal) was -5.85% (inactive). Further, the inhibition in test [6] was 45.3% (active); in test [7] it was 8.23% (inactive).

In the case of `CCn1c(SCc2nc(-c3cccs3)no2)nnc1-c1c[nH]c2ccccc12`, the viability in test [1] is 99%; in test [3] it was 99% (inactive); in test [8], 78.8% (inactive); in test [5] (setting [9]), 74.4%; in test [5] (setting [10]), 78.8%. Further, the Her2 level in test [2] is 65.5% (inactive). Also, the differential viability (reversal) in test [5] (H69AR cells + 2 uM doxorubicin) is 4.39% (inactive). Besides, the inhibition was -5.26% (inactive) in test [6] and -5.67% (inactive) in test [7].

On to `CO[C@H]1C=CO[C@@]2(C)Oc3c(C)c(O)c4c(O)c(c(C=NN5CCN(C)CC5)c(O)c4c3C2=O)NC(=O)C(C)=CC=C[C@H](C)[C@H](O)[C@@H](C)[C@@H](O)[C@@H](C)[C@H](OC(C)=O)[C@@H]1C`, for which the viability in test [1] is 90.5%; in test [3], 90.5% (inactive); in test [8], 88.9% (inactive); in test [5] (setting [9]), 87.3%; in test [5] (setting [10]), 88.9%. The Her2 level in test [2] was 85.5% (inactive). Besides, in test [5] (H69AR cells + 2 uM doxorubicin), the differential viability (reversal) was 1.53% (inactive).

`CC(C)C[C@H]1C(=O)N2CCC[C@H]2[C@]2(O)O[C@](NC(=O)[C@@H]3C=C4c5cccc6[nH]c(Br)c(c56)CC4N(C)C3)(C(C)C)C(=O)N12` (stereo not given in full): the viability in test [1] was 138%; in test [3], 138% (inactive); in test [8], 84.2% (inactive); in test [5] (setting [9]) it was 72.4%; in test [5] (setting [10]), 84.2%. Besides, the Her2 level in test [2] is 71% (inactive). In addition, the differential viability (reversal) in test [5] (H69AR cells + 2 uM doxorubicin) is 11.8% (inactive).

For the compound `O=C(NCc1ccco1)c1cc2c(s1)CSC2`, the viability was 97.5% in test [1]; 97.5% (inactive) in test [3]; 82.8% (inactive) in test [4]; 83.6% in test [5] (setting [9]); 57.3% in test [5] (setting [10]). For the same compound, the Her2 level in test [2] is 88% (inactive). In test [5] (H69AR cells + 2 uM doxorubicin), the differential viability (reversal) is -26.3% (inactive). The values for the inhibition in test [6] and in test [7] were -0.92% (inactive) and 2.86% (inactive), respectively.

For the compound `CC(C)(C)c1cc(NC(=O)c2cc(F)c(F)c(F)c2F)no1`, the viability in test [1] is 102%; in test [3] it was 102% (inactive); in test [4], 63.6% (inactive); in test [5] (setting [9]), 70.8%; in test [5] (setting [10]), 50.2%. Moreover, the Her2 level in test [2] was 92% (inactive). Further, the differential viability (reversal) in test [5] (H69AR cells + 2 uM doxorubicin) was -20.6% (inactive). Further, the figures for the inhibition in test [6] and in test [7] were 2.08% (inactive) and -3.83% (inactive), respectively.

In the case of `CCOC(=O)c1cnn(-c2sc(C(=O)OCC)c(C)c2C(=O)OCC)c1N`, the viability in test [1] is 95%; in test [3] it was 95% (inactive); in test [8], 15.8% (active); in test [5] (setting [9]), 41.6%; in test [5] (setting [10]) it was 15.8%. The Her2 level in test [2] was 93.5% (inactive). The differential viability (reversal) in test [5] (H69AR cells + 2 uM doxorubicin) was -25.8% (inactive). In addition, the inhibition in test [6] was 0.27% (inactive); in test [7], -4.6% (inactive).

As to `O=C(Cn1nc(-c2ccc(Cl)cc2)ccc1=O)NCCCN1CCN(Cc2ccccc2)CC1`, the viability in test [1] was 75%; in test [3], 75% (inactive); in test [8], 90.1% (inactive); in test [5] (setting [9]), 93.4%; in test [5] (setting [10]), 90.1%. The Her2 level in test [2] was 106% (inactive). In test [5] (H69AR cells + 2 uM doxorubicin), the differential viability (reversal) is -3.28% (inactive). For the same compound, the inhibition in test [6] is -0.26% (inactive); in test [7], -3.55% (inactive).

Turning to `CCOC(=O)c1oc2ccccc2c1NC(=O)c1cccc(OC)c1OC`, the viability in test [1] is 96.5%; in test [3] it was 96.5% (inactive); in test [4], 51% (inactive); in test [5] (setting [9]) it was 88.2%; in test [5] (setting [10]) it was 19.6%. In addition, in test [2], the Her2 level is 100% (inactive). Besides, the differential viability (reversal) in test [5] (H69AR cells + 2 uM doxorubicin) is -68.6% (inactive). The inhibition was -2.99% (inactive) in test [6] and -2.22% (inactive) in test [7].

Consider `Cc1ccc(O)c(-c2cc3ccccc3[nH]2)c1`, for which the viability in test [1] is 105%; in test [3], 105% (inactive); in test [8] it was 70.2% (inactive); in test [5] (setting [9]), 59.2%; in test [5] (setting [10]), 70.2%. In addition, the Her2 level in test [2] is 87% (inactive). Further, the differential viability (reversal) in test [5] (H69AR cells + 2 uM doxorubicin) is 11.1% (inactive). Besides, the inhibition in test [6] is -8.92% (inactive); in test [7] it was 0.33% (inactive).

With `CN1CCc2nc(SCCOc3ccccc3)c(C#N)cc2C1`, the viability in test [1] is 150%; in test [3] it was 150% (inactive); in test [8], 84.8% (inactive); in test [5] (setting [9]) it was 98.5%; in test [5] (setting [10]) it was 84.8%. In test [2], the Her2 level was 25% (active). Also, the differential viability (reversal) in test [5] (H69AR cells + 2 uM doxorubicin) is -13.7% (inactive). In addition, the inhibition in test [6] is -1.69% (inactive); in test [7], 0.67% (inactive).
